Published values collected from several papers.
Compare with care: the assays were run in different laboratories.
Target: LIM domain kinase 1 (LIMK1, Homo sapiens, UniProt P53667)

`Cn1nc(C(F)(F)F)cc1-c1cnc(N2CCc3cc(S(=O)(=O)Nc4c(F)cc(Cl)cc4F)cc(N4CCCC4=O)c32)nc1` gave a remaining binding of 100% (cell-free assay, competition with immobilised ligand; 1 µM).
`CNC(=O)c1cc(Oc2ccc(NC(=O)Nc3ccc(Cl)c(C(F)(F)F)c3)cc2)ccn1` has an inhibition of 29% (enzyme activity, inhibitor; 0.3 µM).
For `Cn1cnc(Br)c1C1=CN(c2ncnc3[nH]cnc23)CCS1`, the inhibition was 82.8% (enzyme activity, inhibitor, radiometric; 2 µM).
`Oc1ccc(-c2nc(-c3ccncc3)c(-c3ccc(F)cc3)[nH]2)cc1` gave a remaining signal of 91.4% (cell-free assay; 0.5 µM).
With `O=C(Nc1cccnn1)N1CC(C/C=C/c2cncc(Oc3ccc(C(F)(F)F)cn3)n2)C1` the remaining binding was 88% (cell-free assay, competition with immobilised ligand; 1 µM).
`COc1cc(Cl)c(C(=O)N[C@@H](CN[C@H]2CC[C@@H](N)CC2)Cc2ccc(C#N)cc2)cc1-c1ccc(CN[C@H](C)c2ccc(C)cc2)o1` gave a remaining activity of 100% (enzyme activity, inhibitor; 1 µM).
`Cc1cc(NC(=O)c2cccc3cc(-c4cccc5[nH]nc(N)c45)ccc23)ccc1F` has an activity vs control of 90% (enzyme activity, inhibitor; 0.1 µM).
For `CC(C)(C)c1nc2c(s1)c1nc(N)ncc1c1ccc(NS(=O)(=O)c3c(F)cccc3F)c(F)c12`, the remaining activity was 100% (enzyme activity, inhibitor, radiometric; 1 µM).
The inhibition of `CCN(CC)CCNC(=O)c1c(C)[nH]c(/C=C2\C(=O)Nc3ccc(F)cc32)c1C` is reported as 39% (enzyme activity, inhibitor; 10 µM).
For `CN1CCN(c2cnc3c(C4CCN(C(=O)c5ccc(OC(F)(F)F)cc5N)CC4)ncnc3c2)CC1`, the remaining binding was 100% (cell-free assay, competition with immobilised ligand; 1 µM).
With `CCCS(=O)(=O)Nc1ccc(F)c(C(=O)c2c[nH]c3ncc(-c4ccc(Cl)cc4)cc23)c1F` the inhibition was less than 10% (enzyme activity, inhibitor; 1 µM).
`O=C(Nc1cnn(-c2csc(C(=O)NC3COC3)c2)c1)Nc1ccccc1Cl` gave a remaining activity of 96.2% (enzyme activity, inhibitor; 5 µM).
For `CC(C)(O)[C@H]1CC[C@H](Nc2ccc3ncc(-c4cccc(C(F)(F)F)c4)n3n2)CC1`, the remaining activity was 76.3% (enzyme activity, inhibitor; 1 µM).
For `CNC(=O)c1ccc(Nc2ncc(C(F)(F)F)c(NCc3nccnc3N(C)S(C)(=O)=O)n2)cc1`, the remaining binding was 100% (cell-free assay, competition with immobilised ligand; 0.1 µM).
The remaining signal of `O=C1Nc2ccc(Cl)cc2C1=Cc1cc(Cl)c(O)c(Cl)c1` is reported as 83.7% (cell-free assay; 0.5 µM).
`CCCOc1ccc([C@@H]2[C@@H](C(=O)O)[C@H](c3ccc4c(c3)OCO4)CN2CC(=O)Nc2c(CC)cccc2CC)cc1` has a remaining binding of 90% (cell-free assay, competition with immobilised ligand; 1 µM).
`O=C1NC(=O)c2cc(Nc3ccc(F)cc3)c(Nc3ccc(F)cc3)cc21` gave a remaining signal of 95.9% (cell-free assay; 0.5 µM).
With `Cc1sc(C(=O)NC2COC2)cc1-n1cc(NC(=O)Nc2c(F)cccc2Cl)cn1` the remaining activity was 105% (enzyme activity, inhibitor; 10 µM).
`N#CCCc1ccc2c(c1)-c1[nH]c3ccc([N+](=O)[O-])cc3c1CC(=O)N2` has a remaining signal of 99.9% (cell-free assay; 0.5 µM).
`CCOC(=O)c1cc2cc(-c3cc(C(=O)NCc4ccc(C(=O)O)cc4)nn3C)ccc2[nH]1` has a remaining binding of 100% (cell-free assay, competition with immobilised ligand; 0.1 µM).
